A short description of series [1]: Cytotoxicity against human HUVEC cells assessed as cell viability at 9 to 150 uM after 24 hrs by MTT assay relative to control. The following applies: read-out: Activity. In kind it is cell-based. In short, it runs like this:
(§1)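 Hep3B hepatoma, PC-3 prostate cancer and HUVEC (healthy control) cells were exposed to nitro compounds at 150, 75, 38, 19 and 9 µM for 24 h and 48 h. Viability was read by MTT assay, and IC50 values were derived from the growth inhibition curves.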
For orientation: Tetrazolium dyes change colour on reduction, which living cells bring about.

The target of series [2] is T1, Putative nitroreductase (Staphylococcus saprophyticus subsp. saprophyticus (strain ATCC 15305 / DSM20229 / NCIMB 8711 / NCTC 7292 / S-41), UniProt Q4A0P1).
T1 sequence (Q4A0P1 whole entry): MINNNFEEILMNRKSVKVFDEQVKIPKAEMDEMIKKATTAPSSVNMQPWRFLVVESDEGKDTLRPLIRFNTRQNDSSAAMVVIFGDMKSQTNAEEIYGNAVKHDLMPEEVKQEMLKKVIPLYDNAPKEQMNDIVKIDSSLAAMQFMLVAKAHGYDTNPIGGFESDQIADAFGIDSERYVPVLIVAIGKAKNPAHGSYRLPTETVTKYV
The series can be described thus: Substrate activity at Staphylococcus saprophyticus nitroreductase expressed in Escherichia coli BL21 (DE3) assessed as retention time by HPLC analysis. It counts as ADME.

The nature of series [3]: Cytotoxicity against human HUVEC cells assessed as cell viability at 9 to 150 uM after 48 hrs by MTT assay relative to control. In kind it is cell-based. The following applies: read-out: Activity. The gist of the method:
as §1

Series [4] deals with Hep 3B2. The series can be described thus: Cytotoxicity against human Hep3B cells assessed as cell viability after 24 hrs by MTT assay. It counts as functional, cell-based. In short, it runs like this:
as §1

Series [5] deals with Hep 3B2. The series can be described thus: Cytotoxicity against human Hep3B cells assessed as cell viability at 9 to 150 uM after 48 hrs by MTT assay relative to control. It counts as functional. In short, it runs like this: as §1
Series [6] addresses T1, Putative nitroreductase. The series can be described thus: Substrate activity at Staphylococcus saprophyticus nitroreductase NtrB assessed as Kcat/Km using NADH as cofactor in Tris-Cl buffer at pH 7.5 by HPLC analysis relative to CB1954/NfsB. It counts as ADME.
Series [7] concerns PC-3. The series can be described thus: Cytotoxicity against human PC3 cells assessed as cell viability at 9 to 150 uM after 48 hrs by MTT assay relative to control. In kind it is functional. The gist of the method: as §1
The target in series [8] is T1, Putative nitroreductase. The series can be described thus: Substrate activity at Staphylococcus saprophyticus nitroreductase NtrB assessed as enzyme specific activity using NADH as cofactor in Tris-Cl buffer at pH 7.5 by HPLC analysis. In kind it is ADME.
Series [9] deals with PC-3. The series can be described thus: Cytotoxicity against human PC3 cells assessed as cell viability after 24 hrs by MTT assay. The following applies: Homo sapiens, PC-3, 24 h; read-out: IC50. In kind it is functional, cell-based. In short, it runs like this:
as §1

The test system of series [10] is HUVEC. The series can be described thus: Cytotoxicity against human HUVEC cells assessed as cell viability after 24 hrs by MTT assay. It counts as cell-based. The following applies: Homo sapiens, HUVEC. In short, it runs like this:
as §1

The subject of series [11] is Hep 3B2. The series can be described thus: Cytotoxicity against human Hep3B cells assessed as cell viability at 9 to 150 uM after 24 hrs by MTT assay relative to control. It counts as functional. The gist of the method:
as §1

Series [12] has as its target T1, Putative nitroreductase. The series can be described thus: Substrate activity at Staphylococcus saprophyticus nitroreductase NtrB assessed as Kcat/Km using NADPH as cofactor in Tris-Cl buffer at pH 7.5 by HPLC analysis relative to CB1954/NfsB. In kind it is ADME.
Series [13] has as its system PC-3. The series can be described thus: Cytotoxicity against human PC3 cells assessed as cell viability at 9 to 150 uM after 24 hrs by MTT assay relative to control. It counts as functional. The gist of the method:
as §1

In series [14] the test system is PC-3. The series can be described thus: Cytotoxicity against human PC3 cells […] Staphylococcus saprophyticus nitroreductase NtrB assessed as reduction in cell viability in presence of NADH as cofactor after 48 hrs by SRB assay. It counts as functional, cell-based. The following applies: PC-3, 48 h. In short, it runs like this: (§2)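 Compounds were reduced outside the cells by purified His-tag (Ni column) Ssap-NtrB. The reaction mix held 600 µM NADH and compound (150, 39, 9 µM, or 180, 18, 1.8 nM) and was applied to PC-3 cells. Controls were compound alone in 25 mM Tris/HCl pH 7.5, and enzyme alone at 31 µg/mL. After 48 h, SRB absorbance was read at 492 nm and converted to % viability.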
In general terms: The SRB assay estimates cell density from bound dye.

The test system of series [15] is PC-3. The series can be described thus: Cytotoxicity against human PC3 cells assessed as reduction in cell viability after 48 hrs by SRB assay. In kind it is functional, cell-based. In short, it runs like this:
as §2

Substrate in series [16]: O=C(CC(F)(F)F)Nc1cc(N2CCOCC2)c([N+](=O)[O-])cc1[N+](=O)[O-]
The series can be described thus: (§3) Substrate activity at Staphylococcus saprophyticus nitroreductase NtrB assessed as Km using NADH as cofactor in Tris-Cl buffer at pH 7.5 by HPLC analysis. It counts as ADME.

Substrate in series [17]: Nc1ccccc1Nc1ccc([N+](=O)[O-])cc1[N+](=O)[O-]
The series is described as §3. It counts as ADME.

Substrate in series [18]: CCC(=O)Nc1cc(N2CCOCC2)c([N+](=O)[O-])cc1[N+](=O)[O-]
The description is as §3. It counts as ADME.

Substrate in series [19]: O=[N+]([O-])c1ccc(N2CCCCC2)c([N+](=O)[O-])c1
The description is as §3. It counts as ADME.

Substrate in series [20]: O=[N+]([O-])c1ccc(N2CCOCC2)c([N+](=O)[O-])c1
Described as §3. In kind it is ADME.

Substrate in series [21]: O=[N+]([O-])c1cc([N+](=O)[O-])c(Nc2ccc(S(=O)(=O)O)cc2)cc1Nc1ccc(S(=O)(=O)O)cc1
The description is as §3. It counts as ADME.

Substrate in series [22]: O=[N+]([O-])c1ccc(Nc2ccc3ccccc3c2)c([N+](=O)[O-])c1
The series can be described thus: Substrate activity at Staphylococcus saprophyticus nitroreductase NtrB assessed as Km using NADPH as cofactor in Tris-Cl buffer at pH 7.5 by HPLC analysis. It counts as ADME.

Activity calls are given as the source filed them. No cut-off for these calls is given here. Bounds are passed on as bounds.

Consider `CCC(=O)Nc1cc(N2CCOCC2)c([N+](=O)[O-])cc1[N+](=O)[O-]`, for which, in series [1], the viability at 24 h, up to 150 µM was in the range of 51 to 80%. The Retention_time in series [2] was 20.95 min. The viability at 48 h, up to 150 µM in series [3] was 51 to 80%. For the same molecule, the IC50 (commonly the midpoint of a concentration-inhibition curve) in [4] amounted to 90.7 µM. The Activity in series [5] was 51 - 80%. For the same molecule, in [6], the “fold change (FC)” value came out at 4.73.
Turning to `O=[N+]([O-])c1cc([N+](=O)[O-])c(Nc2ccc(Cl)cc2)cc1Nc1ccc(Cl)cc1`, the Activity in [7] is recorded as 51 - 80%; in series [8], 5.77 U/mg; in series [11], 51 - 80%; in [5], 51 - 80%. Besides, the Retention_time in series [2] is 35 min. Also, in [3], the viability at 48 h, up to 150 µM fell in the range of 51 to 80%. The IC50 came out at 150 µM in series [9] and 86.5 µM in series [10].
On to `CC(C)CC(=O)Nc1cc(N2CCOCC2)c([N+](=O)[O-])cc1[N+](=O)[O-]`, for which the viability at 24 h, up to 150 µM in series [1] lay in the range of 51 to 80%. Moreover, in series [2], the Retention_time was 24.16 min. Further, the viability at 48 h, up to 150 µM in [3] was in the range of 51 to 80%. In addition, in [4], the IC50 turned out to be 150 µM. Further, the Activity in series [5] was 51 - 80%.
For `CC(C)Nc1ccc([N+](=O)[O-])cc1[N+](=O)[O-]`, the viability at 24 h, up to 150 µM in series [1] is greater than 80%. For the same molecule, the Activity was greater than 80% in series [7], greater than 80% in series [13], greater than 80% in series [11] and 51 - 80% in series [5]. Moreover, the “fold change (FC)” value in series [12] is 0.74. For the same molecule, the Retention_time in [2] worked out at 17.94 min. In addition, the viability at 48 h, up to 150 µM in series [3] was greater than 80%. Also, the IC50 in [14] is 9.77 µM. Moreover, in [15], the outcome was inactive.

B1: Putative nitroreductase (Staphylococcus saprophyticus subsp. saprophyticus ATCC 15305 = NCTC 7292) (protein)
chain: MINNNFEEILMNRKSVKVFDEQVKIPKAEMDEMIKKATTAPSSVNMQPWRFLVVESDEGKDTLRPLIRFNTRQNDSSAAMVVIFGDMKSQTNAEEIYGNAVKHDLMPEEVKQEMLKKVIPLYDNAPKEQMNDIVKIDSSLAAMQFMLVAKAHGYDTNPIGGFESDQIADAFGIDSERYVPVLIVAIGKAKNPAHGSYRLPTETVTKYV
As for B1, the Km (commonly the substrate concentration at which the rate is half of its maximum) in [16] is 9.95 µM; in series [17] it was 137 µM; in series [18], 14 µM; in series [19] it was 104 µM; in series [20] it was 444 µM; in series [21] it was 255 µM. Besides, the Km in [22] was 15.7 µM. In addition, the kcat (commonly the number of substrate molecules converted per active site and unit of time at saturation) amounted to 0.234 s⁻¹ in series [16]; 0.315 s⁻¹ in series [17]; 0.37 s⁻¹ in [18]; 0.404 s⁻¹ in series [19]; 3.1 s⁻¹ in [20]; 3.4 s⁻¹ in series [21]. Also, the kcat in series [22] was determined as 0.1 s⁻¹. Also, the kcat/Km (in general, the second-order rate constant that governs catalysis at low substrate concentration) in series [16] came to 26500 M⁻¹ s⁻¹; in [17] it was 2300 M⁻¹ s⁻¹; in [18], 26500 M⁻¹ s⁻¹; in series [19], 3900 M⁻¹ s⁻¹; in [20], 6970 M⁻¹ s⁻¹; in series [21], 13300 M⁻¹ s⁻¹. In series [22], the kcat/Km was 8270 M⁻¹ s⁻¹.

Source of the values: ChEMBL document CHEMBL4376859, “Prodrugs for nitroreductase-based cancer therapy-3: Antitumor activity of the novel dinitroaniline prodrugs/Ssap-NtrB enzyme suicide gene system: Synthesis, in vitro and in silico evaluation in prostate cancer” (Eur J Med Chem, 2020).
